Measured values as given in ChEMBL document CHEMBL2440017, “Discovery of a potent, selective, and orally bioavailable histamine H3 receptor antagonist SAR110068 for the treatment of sleep-wake disorders” (Bioorg Med Chem Lett, 2013).
pEC50: −log10 of the molar value. The source made the active and inactive calls. The rule behind the calls is not given here.

Assays:
Rattus norvegicus [1] = assay: Awakening activity in rat assessed as decrease in slow wave and REM sleep at 3 to 10 mg/kg, po; type: functional, organism-based
Outline: (§1)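 Rats given compound orally at 3 or 10 mg/kg, or reference drugs i.p. or p.o. at 10 mg/kg. EEG recorded during the light phase and scored as wakefulness, slow wave sleep and REM sleep. Time-course analysis of the effects.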

Mus musculus [2] = assay: Toxicity in mouse assessed as behavioral side effect at 10 to 30 mg/kg, po; type: organism-based; parameters: dose 10-30 mg/kg, route oral; conditions: in vivo
Outline: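 Acute oral behavioral safety evaluation in mice. Oral doses were 0, 10 and 30 mg/kg. Behavioral, neurologic and autonomic signs were scored.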

[3] = Elimination half life in Sprague-Dawley rat plasma at 10 mg/kg, po; type: ADME, organism-based; parameters: dose 10 mg/kg, route oral; conditions: read-out: beta t1/2 (converted)
Outline: (§2)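 Oral gavage at 10 mg/kg to male OF1 mice (vehicle 5% DMSO/0.5% MC/0.2% Tween80, 1.0 mg/mL) or male Sprague-Dawley rats (vehicle 0.5% MC/0.2% Tween80, 1.0 mg/mL). Plasma and brain exposure and half-life determined.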

[4] = Induction of CYP450 in human hepatocytes at 1 to 60 uM; type: ADME, cell-based, Hepatocyte
Outline: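 Human hepatocytes (n = 4) exposed at 1–60 concentration and examined for induction of CYP isoforms.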

[5] = biological target: Histamine H3 receptor (Cavia porcellus) (UniProt Q9JI35); assay: Antagonist activity at histamine H3 receptor in guinea pig ileum assessed as inhibition of RAMH-induced inhibition of electrical field-stimulated contraction; type: tissue-based
Outline: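 Isolated guinea pig ileum contracted by electrical field stimulation. Contractions inhibited with the H3 agonist RAMH; test compound examined for competitive antagonism of this RAMH effect.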

[6] = Plasma concentration in cynomolgus monkey at 10 mg/kg, iv after 5 mins; type: ADME, organism-based, Macaca fascicularis; parameters: dose 10 mg/kg, route intravenous
Outline: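 Anaesthetized cynomolgus monkeys were dosed 10 mg/kg i.v. Plasma drug concentrations were measured at 5, 15 and 30 min post-dose, alongside arterial pressure, heart rate and ECG intervals.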

[7] = Metabolic stability in guinea pig microsomes; type: ADME, Cavia porcellus, Microsome
Outline: (§3)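 Percentage biotransformation measured in vitro in liver microsomes of each species.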

Plasma [8] = assay: Metabolic stability in rat plasma; type: ADME, cell-free
Outline: (§4)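 Compound stability measured in plasma of each species in vitro.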

Cytochrome P450 1A2 = biological target: T1, Cytochrome P450 1A2 (Homo sapiens, UniProt P05177); assay: Inhibition of CYP1A2 (unknown origin); type: ADME
T1 sequence (P05177 whole entry): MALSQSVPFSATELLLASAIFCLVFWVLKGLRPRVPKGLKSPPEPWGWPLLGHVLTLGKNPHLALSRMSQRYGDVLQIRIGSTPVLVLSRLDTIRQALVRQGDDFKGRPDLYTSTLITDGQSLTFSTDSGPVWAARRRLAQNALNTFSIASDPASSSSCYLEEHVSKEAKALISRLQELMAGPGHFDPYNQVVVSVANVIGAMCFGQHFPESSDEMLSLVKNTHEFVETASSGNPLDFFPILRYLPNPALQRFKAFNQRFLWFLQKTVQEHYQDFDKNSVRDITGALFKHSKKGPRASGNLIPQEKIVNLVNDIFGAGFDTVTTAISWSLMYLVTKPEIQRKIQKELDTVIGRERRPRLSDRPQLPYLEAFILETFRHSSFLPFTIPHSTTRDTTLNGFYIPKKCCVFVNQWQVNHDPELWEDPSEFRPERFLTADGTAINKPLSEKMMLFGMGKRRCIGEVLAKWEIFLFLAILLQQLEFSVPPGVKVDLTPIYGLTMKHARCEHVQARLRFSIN

[9] = Genotoxicity in micronucleus (unknown origin) at 5 to 950 ug/ml
Outline: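 Ames II and micronucleus tests, Ames over 3–1000 µg/mL and MNT over 5–950 µg/mL. Each run with and without metabolic activation by human liver microsome preparations.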

[10] = Drug degradation in gastrointestinal tract simulation medium after 48 hrs at room temperature; type: physicochemical; conditions: read-out: Drug degradation
Outline: (§5)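 Compound kept 48 h at room temperature in water, aqueous solutions of pH 1.0–7.4, DMSO, or GI-tract simulation medium. Percent degradation measured.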

Plasma [11] = assay: Metabolic stability in sheep plasma; type: ADME, cell-free, Ovis aries; outline: as §4
[12] = Oral bioavailability in Sprague-Dawley rat plasma at 10 mg/kg; type: ADME, organism-based
Outline: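 Male Sprague–Dawley rats received 2 mg/kg i.v. (0.5 mg/mL in saline) or 10 mg/kg p.o. (1.0 mg/mL in 0.5% MC/0.2% Tween80). Plasma and brain AUC0-inf were measured, and the B/P ratio was calculated from i.v. AUC0-inf.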

Plasma [13] = assay: Metabolic stability in dog plasma; type: ADME, cell-free, Canis lupus familiaris; outline: as §4
Rattus norvegicus [14] = assay: Awakening activity in rat assessed as increased wakefulness at 3 to 10 mg/kg, po; type: functional, organism-based; outline: as §1
[15] = Inhibition of CYP450 in human hepatocytes at > 100 uM; type: ADME, cell-based, Hepatocyte
Plasma [16] = assay: Metabolic stability in mouse plasma; type: ADME, cell-free; outline: as §4
[17] = AUC (0 to infinity) in Sprague-Dawley rat brain at 2 mg/kg, iv; type: ADME, organism-based; parameters: dose 2 mg/kg, route intravenous, time infinity
Outline: (§6)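 Male OF1 mice or male Sprague-Dawley rats, single 2 mg/kg i.v. dose. Mouse vehicle 50% 1-methyl-2-pyrrolidinone in saline at 1.0 mg/mL; rat vehicle saline at 0.5 mg/mL. Plasma and brain levels followed over time; AUC0-inf, t1/2 and clearance derived from exposure. Brain/plasma ratio uses i.v. AUC0-inf.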

[18] = Metabolic stability in monkey microsomes; type: ADME, Macaca mulatta, Microsome; conditions: rhesus monkey; outline: as §3
Mus musculus [19] = assay: Toxicity in mouse assessed as tremors at 100 mg/kg, po; type: organism-based; parameters: dose 100 mg/kg, route oral; conditions: in vivo
[20] = Ratio of AUC (0 to infinity) in OF1 mouse brain to AUC (0 to infinity) in OF1 mouse plasma at 2 mg/kg, iv; type: ADME, organism-based; parameters: dose 2 mg/kg, route intravenous; conditions: read-out: Ratio AUC
Outline: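 Male OF1 mice received 2 mg/kg i.v. (1.0 mg/mL in 50% 1-methyl-2-pyrrolidinone/saline) or 10 mg/kg p.o. (1.0 mg/mL in 5% DMSO/0.5% MC/0.2% Tween80). Plasma and brain AUC0-inf were measured, and the B/P ratio was calculated from i.v. AUC0-inf.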

CYP3A4 [21] = biological target: T2, CYP3A4 (Homo sapiens, UniProt P08684); assay: Inhibition of CYP3A4 (unknown origin) at 0.5 uM; type: ADME
CYP3A4 [22] = biological target: T2, CYP3A4; assay: Inhibition of CYP3A4 (unknown origin) at 5 uM; type: ADME
[23] = AUC in OF1 mouse brain at 10 mg/kg, po; type: ADME, organism-based; parameters: dose 10 mg/kg, route oral; outline: as §2
[24] = Metabolic stability in dog microsomes; type: ADME, Canis lupus familiaris, Microsome; outline: as §3
Histamine H3 receptor = Histamine H3 receptor (Homo sapiens, UniProt Q9Y5N1); assay: Antagonist activity at human histamine H3 receptor expressed in CHO cells co-expressing CRE-Luc; type: functional, cell-based
[25] = Metabolic stability in rat microsomes; type: ADME, Microsome; outline: as §3
[26] = Biotransformation in human microsomes; type: ADME, Microsome; conditions: read-out: Activity
Outline: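 Percentage biotransformation measured in human liver microsomes in vitro.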

Plasma [27] = assay: Metabolic stability in human plasma; type: ADME, cell-free; outline: as §4
[28] = Elimination half life in OF1 mouse plasma at 2 mg/kg, iv; type: ADME, organism-based; parameters: dose 2 mg/kg, route intravenous; conditions: read-out: beta t1/2 (converted); outline: as §6
[29] = Elimination half life in Sprague-Dawley rat brain at 10 mg/kg, po; type: ADME, organism-based; parameters: dose 10 mg/kg, route oral; conditions: read-out: beta t1/2 (converted); outline: as §2
[30] = AUC (0 to infinity) in OF1 mouse plasma at 2 mg/kg, iv; type: ADME, organism-based; parameters: dose 2 mg/kg, route intravenous, time infinity; outline: as §6
[31] = Drug degradation in aqueous solution at pH 1.0 to 7.4 after 48 hrs at room temperature; type: physicochemical; conditions: read-out: Drug degradation; outline: as §5

T2 sequence (P08684 whole entry): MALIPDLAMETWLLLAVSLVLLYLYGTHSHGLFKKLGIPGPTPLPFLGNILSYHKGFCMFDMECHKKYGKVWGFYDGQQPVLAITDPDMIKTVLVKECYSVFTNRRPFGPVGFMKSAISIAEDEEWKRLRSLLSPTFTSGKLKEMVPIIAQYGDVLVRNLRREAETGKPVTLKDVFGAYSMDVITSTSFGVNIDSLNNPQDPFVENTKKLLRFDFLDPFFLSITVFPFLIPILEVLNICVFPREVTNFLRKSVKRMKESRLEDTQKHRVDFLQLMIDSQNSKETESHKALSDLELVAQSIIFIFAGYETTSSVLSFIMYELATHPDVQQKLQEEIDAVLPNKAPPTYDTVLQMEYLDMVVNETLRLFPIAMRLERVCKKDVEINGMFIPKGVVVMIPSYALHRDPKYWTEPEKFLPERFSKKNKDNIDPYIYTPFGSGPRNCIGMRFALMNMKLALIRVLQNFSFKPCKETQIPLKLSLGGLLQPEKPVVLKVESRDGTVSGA
Histamine H3 receptor, sequence (Q9Y5N1 whole entry): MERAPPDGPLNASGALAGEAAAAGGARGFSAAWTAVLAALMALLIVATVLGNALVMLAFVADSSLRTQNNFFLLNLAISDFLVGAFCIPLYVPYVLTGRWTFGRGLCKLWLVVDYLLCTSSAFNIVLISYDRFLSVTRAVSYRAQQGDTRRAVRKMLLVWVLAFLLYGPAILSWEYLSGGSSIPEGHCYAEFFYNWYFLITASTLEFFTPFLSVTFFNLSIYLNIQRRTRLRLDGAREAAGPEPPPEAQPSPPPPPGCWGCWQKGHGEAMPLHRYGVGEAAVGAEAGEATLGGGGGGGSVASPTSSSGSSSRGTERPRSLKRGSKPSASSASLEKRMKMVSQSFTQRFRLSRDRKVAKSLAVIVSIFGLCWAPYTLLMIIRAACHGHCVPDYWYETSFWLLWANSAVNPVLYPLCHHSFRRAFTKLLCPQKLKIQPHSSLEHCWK
Histamine H3 receptor (Cavia porcellus), sequence (Q9JI35 whole entry): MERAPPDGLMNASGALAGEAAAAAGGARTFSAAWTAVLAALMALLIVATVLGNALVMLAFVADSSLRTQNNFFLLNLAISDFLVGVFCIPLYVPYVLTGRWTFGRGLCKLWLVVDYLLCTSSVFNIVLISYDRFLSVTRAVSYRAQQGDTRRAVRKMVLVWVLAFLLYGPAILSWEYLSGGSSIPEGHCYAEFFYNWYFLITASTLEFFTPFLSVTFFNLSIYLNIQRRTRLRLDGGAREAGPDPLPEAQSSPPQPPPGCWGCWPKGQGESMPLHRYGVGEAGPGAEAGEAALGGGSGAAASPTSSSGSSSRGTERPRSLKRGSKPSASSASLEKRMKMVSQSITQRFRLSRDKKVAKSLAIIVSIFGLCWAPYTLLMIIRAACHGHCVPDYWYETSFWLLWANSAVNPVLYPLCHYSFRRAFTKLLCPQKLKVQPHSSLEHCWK

For Cc1cc(N2CC[C@H](N3CCC[C@@H]3C)C2)ccc1NC(=O)C1CCOCC1, the Activity (Rattus norvegicus [1]) was “Active”, the Activity (Mus musculus [2]) was “Non-toxic” and the half-life [3] was 3 h. The Activity [4] was “Not Active”, the inhibition [5] was “Active” and the concentration at 5 min [6] was 28 µM. For the same compound, the Stability [7] was “Stable”, the Stability (Plasma [8]) was “Stable” and the “inhibition (INH)” value (Cytochrome P450 1A2) was “Active”. For the same compound, the Activity [9] was “Non-toxic”, the degraded at 48 h [10] was less than 2% and the Stability (Plasma [11]) was “Stable”. The bioavailability [12] was 80%, the Stability (Plasma [13]) was “Stable” and the Activity (Rattus norvegicus [14]) was “Active”. The “inhibition (INH)” value [15] was “Not Active”, the Stability (Plasma [16]) was “Stable” and the AUC(0-inf) [17] was 700 ng·h/mL. The Stability [18] was “Stable”, the Activity (Mus musculus [19]) was “Non-toxic” and the Kp [20] was 0.35. It also gave an inhibition at 0.5 µM (CYP3A4 [21]) of 49%, an inhibition at 5 µM (CYP3A4 [22]) of 61% and an AUC [23] of 1200 ng·h/mL. For the same compound, the Stability [24] was “Stable”, the pEC50 (Histamine H3 receptor) was 9.05 and the Stability [25] was “Stable”. For the same compound, the metabolised [26] was less than 5%, the Stability (Plasma [27]) was “Stable” and the half-life [28] was 3.6 h. For the same compound, the half-life [29] was 3.8 h, the AUC(0-inf) [30] was 1100 ng·h/mL and the degraded at 48 h [31] was less than 2%.
